Assay results: ChEMBL document CHEMBL4354843, “Structure-Based Design of a Potent and Selective Covalent Inhibitor for SRC Kinase That Targets a P-Loop Cysteine” (J Med Chem, 2020)

What was measured:
[1] = tested on: Tyrosine-protein kinase ABL1 (Homo sapiens), P00519 [F317I]; experiment: Binding affinity to human phosphorylated ABL1 F317I mutant (S229 to K512 residues) expressed in mammalian expression system assessed as residual binding level at 1 uM by Kinomescan method relative to control
Procedure, shortened: (§1)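 KinomeScan active site-directed competition binding panel (468 kinases), compound tested at 1 μM. Result expressed as remaining kinase signal versus DMSO control (percent of control).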

[2] = molecular target: Cyclin-dependent kinase 2 (Homo sapiens) (UniProt P24941); experiment: Binding affinity to wild-type human full length CDK2 (M1 to L298 residues) expressed in bacterial expression system assessed as residual binding level at 1 uM by Kinomescan method relative to control
Procedure, shortened: (§2)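 Active-site-directed KinomeScan competition binding panel covering 468 kinases, compound tested at 1 μM. Each readout is the kinase signal remaining with compound, expressed as a percentage of the DMSO control. […]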

[3] = molecular target: Cyclin-dependent kinase 3 (Homo sapiens) (UniProt Q00526); experiment: Binding affinity to wild-type human full length CDK3 (M1 to H305 residues) expressed in bacterial expression system assessed as residual binding level at 1 uM by Kinomescan method relative to control; procedure, shortened: as §2
[4] = molecular target: Serine/threonine-protein kinase DCLK2 (Homo sapiens) (UniProt Q8N568); experiment: Binding affinity to wild-type human partial length DCAMKL2 (K273 to V664 residues) expressed in bacterial expression system assessed as residual binding level at 1 uM by Kinomescan method relative to control
Chain of Serine/threonine-protein kinase DCLK2 (Homo sapiens) (Q8N568 whole entry, the tested form may be a part): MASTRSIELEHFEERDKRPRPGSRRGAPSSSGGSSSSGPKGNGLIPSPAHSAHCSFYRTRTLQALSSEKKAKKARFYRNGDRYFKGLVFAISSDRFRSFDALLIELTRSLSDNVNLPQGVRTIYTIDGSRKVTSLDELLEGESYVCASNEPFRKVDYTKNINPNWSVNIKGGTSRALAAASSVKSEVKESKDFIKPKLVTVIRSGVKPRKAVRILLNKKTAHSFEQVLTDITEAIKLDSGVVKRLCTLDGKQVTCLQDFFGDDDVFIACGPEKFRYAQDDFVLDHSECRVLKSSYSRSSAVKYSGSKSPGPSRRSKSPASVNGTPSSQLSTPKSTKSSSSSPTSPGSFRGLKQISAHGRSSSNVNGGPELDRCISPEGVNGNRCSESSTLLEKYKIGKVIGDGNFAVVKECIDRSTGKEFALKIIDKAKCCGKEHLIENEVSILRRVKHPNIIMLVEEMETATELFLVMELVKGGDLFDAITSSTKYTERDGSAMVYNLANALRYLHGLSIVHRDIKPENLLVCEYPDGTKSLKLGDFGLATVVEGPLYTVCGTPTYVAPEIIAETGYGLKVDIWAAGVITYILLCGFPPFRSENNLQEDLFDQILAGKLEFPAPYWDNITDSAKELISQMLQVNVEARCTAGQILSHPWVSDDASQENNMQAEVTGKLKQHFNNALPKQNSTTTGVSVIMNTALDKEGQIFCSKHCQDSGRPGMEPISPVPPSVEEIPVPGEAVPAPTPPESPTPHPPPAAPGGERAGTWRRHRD

[5] = molecular target: Mitogen-activated protein kinase 15 (Homo sapiens) (UniProt Q8TD08); experiment: Binding affinity to wild-type human partial length ERK8 (M1 to P437 residues) expressed in bacterial expression system assessed as residual binding level at 1 uM by Kinomescan method relative to control
Chain of Mitogen-activated protein kinase 15 (Homo sapiens) (Q8TD08 whole entry, the tested form may be a part): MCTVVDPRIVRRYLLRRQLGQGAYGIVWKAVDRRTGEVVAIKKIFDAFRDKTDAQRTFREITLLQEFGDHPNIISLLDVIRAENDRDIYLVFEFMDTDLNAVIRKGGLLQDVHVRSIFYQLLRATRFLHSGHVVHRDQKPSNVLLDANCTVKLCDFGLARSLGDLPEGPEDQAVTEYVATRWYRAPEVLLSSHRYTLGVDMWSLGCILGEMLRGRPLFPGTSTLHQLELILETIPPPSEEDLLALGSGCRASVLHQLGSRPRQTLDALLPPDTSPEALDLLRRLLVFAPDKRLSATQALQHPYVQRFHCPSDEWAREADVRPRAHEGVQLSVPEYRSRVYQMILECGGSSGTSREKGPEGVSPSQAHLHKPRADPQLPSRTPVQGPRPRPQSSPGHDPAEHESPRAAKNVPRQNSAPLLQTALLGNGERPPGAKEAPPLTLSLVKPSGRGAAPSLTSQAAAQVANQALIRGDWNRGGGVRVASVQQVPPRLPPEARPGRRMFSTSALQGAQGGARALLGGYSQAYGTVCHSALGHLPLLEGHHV

[6] = molecular target: Fibroblast growth factor receptor 2 (Homo sapiens) (UniProt P21802); experiment: Binding affinity to wild-type human partial length FGFR2 (D457 to E769 residues) expressed in bacterial expression system assessed as residual binding level at 1 uM by Kinomescan method relative to control
Chain of Fibroblast growth factor receptor 2 (Homo sapiens) (P21802 22-821 limits assumed): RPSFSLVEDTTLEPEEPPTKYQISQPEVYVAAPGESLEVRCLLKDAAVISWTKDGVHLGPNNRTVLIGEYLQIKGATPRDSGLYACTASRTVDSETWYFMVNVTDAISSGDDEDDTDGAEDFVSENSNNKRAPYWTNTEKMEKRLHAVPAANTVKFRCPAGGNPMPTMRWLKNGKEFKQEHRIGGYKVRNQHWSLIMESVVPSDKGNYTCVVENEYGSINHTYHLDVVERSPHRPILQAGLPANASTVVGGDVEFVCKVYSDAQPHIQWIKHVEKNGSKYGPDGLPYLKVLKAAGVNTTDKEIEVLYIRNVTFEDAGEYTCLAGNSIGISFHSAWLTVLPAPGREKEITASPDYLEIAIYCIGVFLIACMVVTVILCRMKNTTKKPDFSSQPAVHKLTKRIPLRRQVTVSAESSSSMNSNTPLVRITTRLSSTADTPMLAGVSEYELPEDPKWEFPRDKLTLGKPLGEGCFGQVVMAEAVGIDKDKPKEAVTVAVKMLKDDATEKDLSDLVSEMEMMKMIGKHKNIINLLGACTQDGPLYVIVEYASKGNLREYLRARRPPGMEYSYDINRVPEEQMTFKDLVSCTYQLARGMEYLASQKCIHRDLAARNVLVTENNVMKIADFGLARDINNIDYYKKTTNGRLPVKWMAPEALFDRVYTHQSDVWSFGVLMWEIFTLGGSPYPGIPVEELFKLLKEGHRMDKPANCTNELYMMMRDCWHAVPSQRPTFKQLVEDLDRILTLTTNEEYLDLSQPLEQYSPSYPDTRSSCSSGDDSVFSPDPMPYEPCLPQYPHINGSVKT

[7] = tested on: Receptor-type tyrosine-protein kinase FLT3 (Homo sapiens), P36888 [UNDEFINED MUTATION]; experiment: Binding affinity to human partial length FLT3 ITD/D835V double mutant expressed in bacterial expression system assessed as residual binding level at 1 uM by Kinomescan method relative to control; procedure, shortened: as §1
[8] = molecular target: Serine/threonine-protein kinase LATS2 (Homo sapiens) (UniProt Q9NRM7); experiment: Binding affinity to wild-type human partial length LATS2 (Q641 to V1088 residues) expressed in mammalian expression system assessed as residual binding level at 1 uM by Kinomescan method relative to control
[9] = molecular target: Leucine-rich repeat serine/threonine-protein kinase 2 (Homo sapiens) (UniProt Q5S007); experiment: Binding affinity to wild-type human partial length LRRK2 (H970 to E2527 residues) expressed in mammalian expression system assessed as residual binding level at 1 uM by Kinomescan method relative to control
[10] = molecular target: Serine/threonine-protein kinase MAK (Homo sapiens) (UniProt P20794); experiment: Binding affinity to wild-type human partial length MAK (M1 to P314 residues) expressed in bacterial expression system assessed as residual binding level at 1 uM by Kinomescan method relative to control
Procedure, shortened: (§3)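 Active-site-directed competition binding panel of 468 kinases (KinomeScan), compound at 1 μM. The read-out is kinase remaining bound, given as a percentage of the DMSO control. […]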

[11] = molecular target: Microtubule-associated serine/threonine-protein kinase 1 (Homo sapiens) (UniProt Q9Y2H9); experiment: Binding affinity to wild-type human partial length MAST1 (S346 to V730 residues) expressed in mammalian expression system assessed as residual binding level at 1 uM by Kinomescan method relative to control; procedure, shortened: as §3
[12] = molecular target: Dual specificity mitogen-activated protein kinase kinase 5 (Homo sapiens) (UniProt Q13163); experiment: Binding affinity to wild-type human partial length MEK5 (L98 to P448 residues) expressed in mammalian expression system assessed as residual binding level at 1 uM by Kinomescan method relative to control; procedure, shortened: as §3
[13] = molecular target: Mitogen-activated protein kinase kinase kinase 9 (Homo sapiens) (UniProt P80192); experiment: Binding affinity to wild-type human partial length MLK1 (V88 to W426 residues) expressed in bacterial expression system assessed as residual binding level at 1 uM by Kinomescan method relative to control
[14] = molecular target: Myosin light chain kinase family member 4 (Homo sapiens) (UniProt Q86YV6); experiment: Binding affinity to wild-type human partial length MYLK4 (V79 to S380 residues) expressed in bacterial expression system assessed as residual binding level at 1 uM by Kinomescan method relative to control
[15] = molecular target: Serine/threonine-protein kinase Nek10 (Homo sapiens) (UniProt Q6ZWH5); experiment: Binding affinity to wild-type human partial length NEK10 (L488 to R809 residues) expressed in mammalian expression system assessed as residual binding level at 1 uM by Kinomescan method relative to control
[16] = molecular target: Mitogen-activated protein kinase 13 (Homo sapiens) (UniProt O15264); experiment: Binding affinity to wild-type human full length p38-delta (M1 to L365 residues) expressed in bacterial expression system assessed as residual binding level at 1 uM by Kinomescan method relative to control
Chain of Mitogen-activated protein kinase 13 (Homo sapiens) (O15264 whole entry, the tested form may be a part): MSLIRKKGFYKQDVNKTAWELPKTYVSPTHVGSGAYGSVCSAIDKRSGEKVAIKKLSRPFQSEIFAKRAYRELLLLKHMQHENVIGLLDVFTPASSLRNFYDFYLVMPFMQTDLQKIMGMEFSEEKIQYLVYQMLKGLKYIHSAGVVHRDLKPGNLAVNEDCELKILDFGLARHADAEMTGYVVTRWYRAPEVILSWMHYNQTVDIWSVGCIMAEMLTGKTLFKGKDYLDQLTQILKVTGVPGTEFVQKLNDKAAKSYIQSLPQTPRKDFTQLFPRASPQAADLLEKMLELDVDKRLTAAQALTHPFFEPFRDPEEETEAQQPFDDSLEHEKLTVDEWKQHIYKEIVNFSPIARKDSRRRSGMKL

[17] = molecular target: Phosphatidylinositol 3-kinase C2 domain-containing subunit gamma (Homo sapiens) (UniProt O75747); experiment: Binding affinity to wild-type human partial length PIK3C2G (M1 to I1446 residues) expressed in mammalian expression system assessed as residual binding level at 1 uM by Kinomescan method relative to control
[18] = molecular target: Serine/threonine-protein kinase N1 (Homo sapiens) (UniProt Q16512); experiment: Binding affinity to wild-type human partial length PKN1 (E598 to C948 residues) expressed in bacterial expression system assessed as residual binding level at 1 uM by Kinomescan method relative to control; procedure, shortened: as §3
Chain of Serine/threonine-protein kinase N1 (Homo sapiens) (Q16512 2-942 limits assumed): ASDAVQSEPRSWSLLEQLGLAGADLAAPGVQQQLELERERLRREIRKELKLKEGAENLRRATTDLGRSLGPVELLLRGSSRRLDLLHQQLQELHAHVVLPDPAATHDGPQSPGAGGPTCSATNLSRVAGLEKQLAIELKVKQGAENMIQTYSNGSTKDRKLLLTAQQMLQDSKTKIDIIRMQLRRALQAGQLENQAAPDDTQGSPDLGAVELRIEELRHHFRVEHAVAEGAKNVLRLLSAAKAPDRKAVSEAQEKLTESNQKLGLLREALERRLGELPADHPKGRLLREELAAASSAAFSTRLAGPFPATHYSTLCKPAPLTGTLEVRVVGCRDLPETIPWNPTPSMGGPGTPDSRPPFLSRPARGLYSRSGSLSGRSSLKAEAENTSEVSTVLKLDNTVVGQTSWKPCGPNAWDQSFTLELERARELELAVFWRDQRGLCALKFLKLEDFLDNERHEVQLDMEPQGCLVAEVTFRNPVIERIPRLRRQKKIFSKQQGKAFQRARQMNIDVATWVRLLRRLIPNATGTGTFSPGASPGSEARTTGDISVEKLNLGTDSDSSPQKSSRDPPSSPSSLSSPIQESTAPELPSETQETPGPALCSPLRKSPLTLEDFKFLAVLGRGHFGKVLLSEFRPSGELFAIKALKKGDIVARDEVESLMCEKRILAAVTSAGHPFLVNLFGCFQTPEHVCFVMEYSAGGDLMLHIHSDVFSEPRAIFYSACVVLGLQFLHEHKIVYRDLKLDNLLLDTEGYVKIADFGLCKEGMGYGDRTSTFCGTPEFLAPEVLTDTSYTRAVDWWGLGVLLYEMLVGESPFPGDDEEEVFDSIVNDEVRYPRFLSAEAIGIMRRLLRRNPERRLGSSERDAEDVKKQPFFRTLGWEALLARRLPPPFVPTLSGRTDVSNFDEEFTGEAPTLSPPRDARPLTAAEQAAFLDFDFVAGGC

[19] = molecular target: Serine/threonine-protein kinase RIO2 (Homo sapiens) (UniProt Q9BVS4); experiment: Binding affinity to wild-type human partial length RIOK2 (M1 to D313 residues) expressed in mammalian expression system assessed as residual binding level at 1 uM by Kinomescan method relative to control
Chain of Serine/threonine-protein kinase RIO2 (Homo sapiens) (Q9BVS4 whole entry, looked up, the tested form may be a part): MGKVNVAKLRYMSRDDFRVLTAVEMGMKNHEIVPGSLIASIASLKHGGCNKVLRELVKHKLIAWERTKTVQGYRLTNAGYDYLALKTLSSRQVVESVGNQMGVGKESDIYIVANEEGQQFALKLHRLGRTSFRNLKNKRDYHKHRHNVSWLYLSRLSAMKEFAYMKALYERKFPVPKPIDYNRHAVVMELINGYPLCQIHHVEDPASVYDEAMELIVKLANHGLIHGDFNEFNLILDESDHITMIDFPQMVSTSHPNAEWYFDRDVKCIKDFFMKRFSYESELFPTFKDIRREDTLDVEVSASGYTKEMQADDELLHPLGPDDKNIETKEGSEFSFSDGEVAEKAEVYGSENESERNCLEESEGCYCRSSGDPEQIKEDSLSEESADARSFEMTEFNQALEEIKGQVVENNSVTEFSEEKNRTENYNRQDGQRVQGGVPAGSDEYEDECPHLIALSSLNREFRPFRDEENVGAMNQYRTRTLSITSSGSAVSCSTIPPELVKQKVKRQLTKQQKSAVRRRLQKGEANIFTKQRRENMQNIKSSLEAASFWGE

[20] = molecular target: NUAK family SNF1-like kinase 2 (Homo sapiens) (UniProt Q9H093); experiment: Binding affinity to wild-type human partial length SNARK (P22 to A333 residues) expressed in mammalian expression system assessed as residual binding level at 1 uM by Kinomescan method relative to control
[21] = molecular target: SRSF protein kinase 3 (Homo sapiens) (UniProt Q9UPE1); experiment: Binding affinity to wild-type human partial length SRPK3 (P41 to P567 residues) expressed in bacterial expression system assessed as residual binding level at 1 uM by Kinomescan method relative to control
[22] = molecular target: Tyrosine-protein kinase receptor TYRO3 (Homo sapiens) (UniProt Q06418); experiment: Binding affinity to wild-type human partial length TYRO3 (S497 to T814 residues) expressed in bacterial expression system assessed as residual binding level at 1 uM by Kinomescan method relative to control
Chain of Tyrosine-protein kinase receptor TYRO3 (Homo sapiens) (Q06418 whole entry, the tested form may be a part): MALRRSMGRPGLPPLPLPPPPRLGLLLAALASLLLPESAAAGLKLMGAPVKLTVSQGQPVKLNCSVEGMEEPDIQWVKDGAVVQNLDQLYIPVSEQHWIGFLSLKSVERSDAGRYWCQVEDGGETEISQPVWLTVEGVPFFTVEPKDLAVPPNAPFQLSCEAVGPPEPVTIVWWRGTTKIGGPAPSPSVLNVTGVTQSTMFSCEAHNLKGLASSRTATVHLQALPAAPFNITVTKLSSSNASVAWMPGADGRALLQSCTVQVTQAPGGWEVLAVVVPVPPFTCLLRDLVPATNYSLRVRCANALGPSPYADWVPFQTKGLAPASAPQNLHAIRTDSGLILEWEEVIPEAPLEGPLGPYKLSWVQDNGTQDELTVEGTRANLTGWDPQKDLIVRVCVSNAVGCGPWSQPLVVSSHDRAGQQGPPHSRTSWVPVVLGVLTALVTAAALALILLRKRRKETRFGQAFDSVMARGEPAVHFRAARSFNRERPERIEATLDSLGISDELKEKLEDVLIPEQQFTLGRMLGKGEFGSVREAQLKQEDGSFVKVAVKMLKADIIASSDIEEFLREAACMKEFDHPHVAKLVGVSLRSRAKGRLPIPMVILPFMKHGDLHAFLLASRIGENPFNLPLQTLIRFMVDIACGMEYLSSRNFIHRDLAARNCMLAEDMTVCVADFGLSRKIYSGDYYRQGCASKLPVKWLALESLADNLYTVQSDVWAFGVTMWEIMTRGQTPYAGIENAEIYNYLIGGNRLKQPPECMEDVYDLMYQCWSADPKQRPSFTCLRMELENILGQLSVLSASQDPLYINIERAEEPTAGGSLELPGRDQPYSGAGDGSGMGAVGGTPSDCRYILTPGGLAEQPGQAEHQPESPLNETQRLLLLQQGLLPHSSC

With `C=CC(=O)Nc1ccccc1Nc1nc(Nc2ccc(N3CCN(C)CC3)cc2)ncc1C(=O)Nc1c(C)cccc1Cl` the Activity [1] was 6.9%, the Activity [2] was 100% and the Activity [3] was 100%. It also gave an Activity [4] of 100%, an Activity [5] of 100% and an Activity [6] of 95%. The Activity [7] was 89%, the Activity [8] was 100% and the Activity [9] was 100%. It also gave an Activity [10] of 70%, an Activity [11] of 82% and an Activity [12] of 81%. The Activity [13] was 100%, the Activity [14] was 100% and the Activity [15] was 100%. The Activity [16] was 100%, the Activity [17] was 100% and the Activity [18] was 83%. The Activity [19] was 100%, the Activity [20] was 100% and the Activity [21] was 100%. For the same compound, the Activity [22] was 89%.
